# Columns and labels:
# [1] = test system: Mus musculus; experiment: In Vivo detection in Mice plasma after oral administration of 58.33 mg/kg detected in the form of AZT phosphodiester 3 after 0.5 hr; format: functional, organism-based; parameters: dose 58.33 mg/kg
# How it was run: (§1)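 Male Swiss mice (18–20 g, six weeks old) given the test substance or vehicle ([…]) by gavage as a 3 mM solution (1.5 µmol/mouse). Aortic blood was collected into heparinized tubes at 0.5–48 h and centrifuged at 13000g for 10 min. Plasma was stored at -22 °C and analysed by HPLC. Three mice were used per time point, in triplicate. Values were not corrected for recovery.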
# [2] = test system: Mus musculus; experiment: In Vivo detection in Mice plasma after oral administration of 58.33 mg/kg detected in the form of AZT 5`-P after 24 hr; format: functional, organism-based; parameters: dose 58.33 mg/kg
# [3] = test system: Mus musculus; experiment: In Vivo detection in Mice plasma after oral administration of 58.33 mg/kg detected in the form of AZT after 2 hr; format: functional, organism-based; parameters: dose 58.33 mg/kg
# [4] = test system: Mus musculus; experiment: In Vivo detection of total AZT in Mice plasma after oral administration of 58.33 mg/kg after 24 hr; format: functional, organism-based; parameters: dose 58.33 mg/kg; how it was run: as §1
# [5] = test system: Mus musculus; experiment: In Vivo detection in Mice brains after oral administration of 58.33 mg/kg detected in the form of AZT phosphodiester 3 after 4 hr; format: functional
# [6] = test system: Mus musculus; experiment: In Vivo detection of total AZT in Mice brains after oral administration of 58.33 mg/kg after 24 hr; format: functional
# How it was run: (§2)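 Male Swiss mice (18–20 g) dosed orally with a 3 mM solution in […] vehicle; decapitated at 0.5–48 h. Brains were homogenized in acetonitrile-water (3:1), centrifuged at 6000g for 40 min at 4 °C, lyophilized, redissolved in water and filtered (0.45 µm). Reversed-phase C18 column-switching HPLC with diode-array detection; standard spiking; vehicle-fed controls. Three mice per point, triplicates.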
# [7] = test system: Mus musculus; experiment: In Vivo detection in Mice brains after oral administration of 58.33 mg/kg detected in the form of AZT phosphodiester 2 after 1 hr; format: functional
# [8] = test system: Mus musculus; experiment: In Vivo detection in Mice plasma after oral administration of 58.33 mg/kg detected in the form of AZT 5`-P after 1 hr; format: functional, organism-based; parameters: dose 58.33 mg/kg
# [9] = species: Mus musculus; experiment: In Vitro detection by Gray and Whittaker method for % of internalization by comparing with external nucleoside of 2000 nM/g; format: functional
# How it was run: (§3)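 Crude synaptosomes from three mouse brains were prepared by Gray–Whittaker homogenization in 10% sucrose buffered with 5 mM Tris-HCl, pH 7.4. The 7000g pellet was resuspended and incubated with each nucleoside at 3 mM for 15 min at 37 °C, stopped by cold 10-fold dilution and washed twice. Internal nucleoside was extracted in acetonitrile–water (3:1) and measured by HPLC.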
# [10] = test system: Mus musculus; experiment: In Vivo detection in Mice brains after oral administration of 58.33 mg/kg detected in the form of AZT 5`-P after 0.5 hr; format: functional
# [11] = test system: Mus musculus; experiment: In Vivo detection in Mice brains after oral administration of 58.33 mg/kg detected in the form of AZT 5`-P after 8 hr; format: functional
# [12] = species: Mus musculus; experiment: In Vitro detection by Gray and Whittaker method for the total internal nucleoside; format: functional; how it was run: as §3
# [13] = test system: Mus musculus; experiment: In Vivo detection in Mice plasma after oral administration of 58.33 mg/kg detected in the form of AZT phosphodiester 2 after 4 hr; format: functional, organism-based; parameters: dose 58.33 mg/kg; how it was run: as §1
# [14] = test system: Mus musculus; experiment: In Vivo detection in Mice brains after oral administration of 58.33 mg/kg detected in the form of AZT phosphodiester 2 after 4 hr; format: functional
# [15] = test system: Mus musculus; experiment: In Vivo detection in Mice brains after oral administration of 58.33 mg/kg detected in the form of AZT after 24 hr; format: functional
# [16] = test system: Mus musculus; experiment: In Vivo detection of total AZT in Mice brains after oral administration of 58.33 mg/kg after 2 hr; format: functional; how it was run: as §2
# [17] = test system: Mus musculus; experiment: In Vivo detection in Mice brains after oral administration of 58.33 mg/kg detected in the form of AZT phosphodiester 3 after 8 hr; format: functional
# [18] = test system: Mus musculus; experiment: In Vivo detection of total AZT in Mice plasma after oral administration of 58.33 mg/kg after 48 hr; format: functional, organism-based; parameters: dose 58.33 mg/kg; how it was run: as §1
# [19] = test system: Mus musculus; experiment: In Vivo detection in Mice plasma after oral administration of 58.33 mg/kg detected in the form of AZT phosphodiester 2 after 8 hr; format: functional, organism-based; parameters: dose 58.33 mg/kg; how it was run: as §1
# [20] = test system: Mus musculus; experiment: In Vivo detection in Mice plasma after oral administration of 20 mg/kg detected in the form of AZT phosphodiester 2 after 0.5 hr; format: functional, organism-based; parameters: dose 20 mg/kg
# [21] = test system: Mus musculus; experiment: In Vivo detection in Mice plasma after oral administration of 41.63 mg/kg detected in the form of AZT after 2 hr; format: functional, organism-based; parameters: dose 41.63 mg/kg
# [22] = test system: Mus musculus; experiment: In Vivo detection in Mice brains after oral administration of 41.63 mg/kg detected in the form of AZT phosphodiester 2 after 0.5 hr; format: functional
# [23] = test system: Mus musculus; experiment: In Vivo detection in Mice plasma after oral administration of 41.63 mg/kg detected in the form of AZT phosphodiester 2 after 48 hr; format: functional, organism-based; parameters: dose 41.63 mg/kg
# [24] = test system: Mus musculus; experiment: In Vivo detection in Mice brains after oral administration of 41.63 mg/kg detected in the form of AZT 5`-P after 4 hr; format: functional
# [25] = test system: Mus musculus; experiment: In Vivo detection in Mice brains after oral administration of 41.63 mg/kg detected in the form of AZT phosphodiester 2 after 1 hr; format: functional
# [26] = test system: Mus musculus; experiment: In Vivo detection in Mice plasma after oral administration of 41.63 mg/kg detected in the form of AZT 5`-P after 8 hr; format: functional, organism-based; parameters: dose 41.63 mg/kg
# [27] = test system: Mus musculus; experiment: In Vivo detection in Mice plasma after oral administration of 41.63 mg/kg detected in the form of AZT 5`-P after 48 hr; format: functional, organism-based; parameters: dose 41.63 mg/kg
# [28] = test system: Mus musculus; experiment: In Vivo detection in Mice plasma after oral administration of 41.63 mg/kg detected in the form of AZT phosphodiester 2 after 2 hr; format: functional, organism-based; parameters: dose 41.63 mg/kg
# [29] = test system: Mus musculus; experiment: In Vivo detection in Mice plasma after oral administration of 41.63 mg/kg detected in the form of AZT phosphodiester 2 after 0.5 hr; format: functional, organism-based; parameters: dose 41.63 mg/kg
# [30] = test system: Mus musculus; experiment: In Vivo detection in Mice plasma after oral administration of 41.63 mg/kg detected in the form of AZT 5`-P after 2 hr; format: functional, organism-based; parameters: dose 41.63 mg/kg
# [31] = test system: Mus musculus; experiment: In Vivo detection in Mice plasma after oral administration of 41.63 mg/kg detected in the form of AZT after 8 hr; format: functional, organism-based; parameters: dose 41.63 mg/kg
# [32] = test system: Mus musculus; experiment: In Vivo detection of total AZT in Mice plasma after oral administration of 41.63 mg/kg after 24 hr; format: functional, organism-based; parameters: dose 41.63 mg/kg; how it was run: as §1
# [33] = test system: Mus musculus; experiment: In Vivo detection in Mice brains after oral administration of 41.63 mg/kg detected in the form of AZT phosphodiester 2 after 4 hr; format: functional
# [34] = test system: Mus musculus; experiment: In Vivo detection in Mice plasma after oral administration of 41.63 mg/kg detected in the form of AZT 5`-P after 0.5 hr; format: functional, organism-based; parameters: dose 41.63 mg/kg
# [35] = test system: Mus musculus; experiment: In Vivo detection of total AZT in Mice brains after oral administration of 41.63 mg/kg after 48 hr; format: functional; how it was run: as §2
# [36] = test system: Mus musculus; experiment: In Vivo detection in Mice brains after oral administration of 41.63 mg/kg detected in the form of AZT after 2 hr; format: functional
# [37] = test system: Mus musculus; experiment: In Vivo detection of total AZT in Mice plasma after oral administration of 41.63 mg/kg after 8 hr; format: functional, organism-based; parameters: dose 41.63 mg/kg; how it was run: as §1
# [38] = test system: Mus musculus; experiment: In Vivo detection in Mice brains after oral administration of 41.63 mg/kg detected in the form of AZT 5`-P after 1 hr; format: functional
smiles,measurement,setting,value
CCCCCCCCCCCCCCCCOP(=O)(OCCO[C@H]1O[C@H](CO)[C@@H](O)[C@H](O)[C@@H]1O)OCC1OC(n2cc(C)c(=O)[nH]c2=O)CC1N=[N+]=[N-] (stereo not given in full),Plasma content,[1],0 nM ml-1
same,Plasma content,[2],28.5 nM ml-1
same,Plasma content,[3],1.4 nM ml-1
same,Plasma content,[4],28.5 nM ml-1
same,Brain content,[5],0 nM ml-1
same,Brain content,[6],87.9 nM ml-1
same,Brain content,[7],8.5 nmol/g
same,Plasma content,[8],12.7 nM ml-1
same,Internalisation,[9],6.24%
same,Brain content,[10],36.7 nmol/g
same,Brain content,[11],106 nmol/g
same,Brain content,[12],567.8 nM/g
same,Plasma content,[13],0 nM ml-1
same,Brain content,[14],7.1 nmol/g
same,Brain content,[15],1.4 nmol/g
same,Brain content,[16],140.8 nM ml-1
same,Brain content,[17],0 nM ml-1
same,Plasma content,[18],14.2 nM ml-1
same,Plasma content,[19],0 nM ml-1
same,Plasma content,[20],0 nM ml-1
Cc1cn([C@H]2C[C@H](N=[N+]=[N-])[C@@H](COP(=O)(O)OCCO[C@H]3O[C@H](CO)[C@@H](O)[C@H](O)[C@@H]3O)O2)c(=O)[nH]c1=O,Plasma content,[21],3.1 nM ml-1
same,Brain content,[22],5.8 nM ml-1
same,Plasma content,[23],0 nM ml-1
same,Brain content,[24],59.3 nmol/g
same,Brain content,[25],16.5 nM ml-1
same,Plasma content,[26],5.7 nM ml-1
same,Plasma content,[27],17.9 nM ml-1
same,Plasma content,[28],1.6 nM ml-1
same,Plasma content,[29],4.5 nM ml-1
same,Plasma content,[30],15 nM ml-1
same,Plasma content,[31],0 nM ml-1
same,Plasma content,[32],26.8 nM ml-1
same,Brain content,[33],7.9 nM ml-1
same,Internalisation,[9],0.1%
same,Brain content,[12],8.3 nM/g
same,Plasma content,[34],20.4 nM ml-1
same,Brain content,[35],51.8 nM ml-1
same,Brain content,[36],1.2 nmol/g
same,Plasma content,[37],5.7 nM ml-1
same,Brain content,[38],79.3 nmol/g
